Here are results for three compounds from article PMC3969666 (Pharmacognosy Magazine, 2014).

The subject of one data set is Caco-2 cells. Nature of the data set: MTT cytotoxicity test of absorption enhancers with SHL on Caco-2 cells. The format is cell-based. To be noted: 24 h, with addition of SHL, tested 0.005-1.28 mg/mL. A general note: Tetrazolium assays rely on reduction of a dye to a coloured formazan, in cell work by metabolically active cells.
The subject of data set [1] is gastrointestinal membrane. Nature of the data set: Gastrointestinal membrane toxicity by morphological observation. As to conditions: rat. In kind it is in vivo. In outline:
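Male Sprague–Dawley rats (~250 g) given SHL with or without absorption enhancers by oral gavage. After 8 h exposure, stomach, jejunum and colon were sectioned, with two sections per tissue on each slide. Sections were HE-stained and examined microscopically for mucosal morphology.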

For data set [2] the following is noted: enhancement of FD4 absorption; ref 17 (Gao et al., 2008); cited from earlier work.
The subject of data set [3] is influenza virus strain A/PR8/34(H1N1). In kind it is cell-based, influenza virus A/PR8/34(H1N1) in MDCK cells.

As to `CCCCCCCCCC(=O)[O-].[Na+]` [sodium caprate], the “concentration safe for the Caco-2 cells” value in the data set with Caco-2 cells is “up to 0.64 mg/mL”. For the same compound, in data set [1] (oral with SHL, 150 mg/kg), the “damage in the small intestine” value was “significant damage in the small intestine”. Further, the “change in the morphology of the gastrointestinal membrane” value in data set [1] (oral with SHL, 25, 50, 100 mg/kg, 8 h exposure) is given as “did not cause any significant change”. The “damage in the gastro and colon tissues” value in data set [1] (oral with SHL, different dosages (25-150 mg/kg)) is “no significant damage”.
chitosan hexamer: the “concentration at which absorption enhancing effect is almost saturable” value in data set [2] is given as ~0.5 % (w/v).
In the case of `NC(=O)c1ncn([C@@H]2O[C@H](CO)[C@@H](O)[C@H]2O)n1` [ribavirin, Ribavirin], the “inhibition rate on influenza virus” value in data set [3] was “remarkable increase in inhibition rate”.
